Measurements published in BindingDB's records for PubMed 19295546 (Mayo Clinic).

Legend:
[1] = target: Signal transducer and activator of transcription 3 (Homo sapiens, UniProt P40763); test: Inhibition of STAT3 phosphorylation in human HEL cells by Western blot analysis
[2] = target: T1, Signal transducer and activator of transcription 5A (Homo sapiens, UniProt P42229); test: Inhibition of STAT5 phosphorylation in human HEL cells by Western blot analysis
T1 sequence (P42229 whole entry): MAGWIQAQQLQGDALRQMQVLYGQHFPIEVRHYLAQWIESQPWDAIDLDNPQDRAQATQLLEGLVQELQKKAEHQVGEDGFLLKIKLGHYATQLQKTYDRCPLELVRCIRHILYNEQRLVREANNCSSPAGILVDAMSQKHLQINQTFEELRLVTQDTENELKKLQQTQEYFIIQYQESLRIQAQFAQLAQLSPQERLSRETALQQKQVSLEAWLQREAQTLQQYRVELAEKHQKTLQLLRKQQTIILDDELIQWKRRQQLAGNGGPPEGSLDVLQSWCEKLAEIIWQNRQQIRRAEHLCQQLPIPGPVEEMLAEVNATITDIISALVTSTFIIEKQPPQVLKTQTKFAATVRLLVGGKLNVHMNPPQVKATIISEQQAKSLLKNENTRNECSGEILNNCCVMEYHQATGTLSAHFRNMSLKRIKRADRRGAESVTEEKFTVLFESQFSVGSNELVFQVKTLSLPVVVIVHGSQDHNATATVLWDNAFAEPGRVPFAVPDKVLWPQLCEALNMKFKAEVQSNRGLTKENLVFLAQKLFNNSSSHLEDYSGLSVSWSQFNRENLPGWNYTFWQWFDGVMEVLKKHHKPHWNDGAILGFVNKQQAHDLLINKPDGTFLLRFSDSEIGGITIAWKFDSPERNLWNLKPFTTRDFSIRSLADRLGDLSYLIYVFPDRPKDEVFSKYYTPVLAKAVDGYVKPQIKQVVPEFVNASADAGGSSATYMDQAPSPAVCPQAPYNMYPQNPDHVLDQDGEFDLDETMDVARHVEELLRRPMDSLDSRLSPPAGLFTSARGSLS
Procedure, shortened: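 HEL cells were starved overnight in RPMI with 1% FCS, then exposed to compound for 2 h at 37 °C. Cells were lysed in RIPA buffer (50 mM HEPES pH 7.4, 150 mM NaCl, 1% Triton X-100, deoxycholate, 0.1% SDS) with protease and phosphatase inhibitors. Protein was quantified by Bradford assay and blots were developed by chemiluminescence. Membranes were stripped and reprobed for total STAT5.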

[3] = target: 3-phosphoinositide-dependent protein kinase 1 (PDPK1) (Homo sapiens) (UniProt O15530); test: Inhibition of PDK1 (unknown origin)

Signal transducer and activator of transcription 3, sequence (P40763 whole entry): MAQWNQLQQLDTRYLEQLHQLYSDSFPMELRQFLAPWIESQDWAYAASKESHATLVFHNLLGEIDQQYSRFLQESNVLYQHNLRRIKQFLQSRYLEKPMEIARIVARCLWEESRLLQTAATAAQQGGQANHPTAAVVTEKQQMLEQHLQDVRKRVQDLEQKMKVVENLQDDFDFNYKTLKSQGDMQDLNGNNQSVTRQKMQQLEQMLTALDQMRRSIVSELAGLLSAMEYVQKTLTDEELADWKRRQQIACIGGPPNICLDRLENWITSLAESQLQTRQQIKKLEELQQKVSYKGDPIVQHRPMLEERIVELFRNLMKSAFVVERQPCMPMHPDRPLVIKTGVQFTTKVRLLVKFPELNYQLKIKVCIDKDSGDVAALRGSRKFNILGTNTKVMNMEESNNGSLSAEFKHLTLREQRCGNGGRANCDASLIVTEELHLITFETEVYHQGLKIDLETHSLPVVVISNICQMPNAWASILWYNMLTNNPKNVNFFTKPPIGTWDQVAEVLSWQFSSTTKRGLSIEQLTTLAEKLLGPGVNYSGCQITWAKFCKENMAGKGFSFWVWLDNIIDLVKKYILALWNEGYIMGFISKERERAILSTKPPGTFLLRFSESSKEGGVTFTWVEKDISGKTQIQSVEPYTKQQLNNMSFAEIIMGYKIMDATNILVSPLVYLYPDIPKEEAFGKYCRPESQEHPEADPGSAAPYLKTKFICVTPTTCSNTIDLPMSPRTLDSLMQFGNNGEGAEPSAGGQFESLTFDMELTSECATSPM

N#CCNC(=O)c1ccc(-c2ccnc(Nc3ccc(N4CCOCC4)cc3)n2)cc1 [N-(cyanomethyl)-4-(2-(4-morpholinophenylamino)pyrimidin-4-yl)benzamide]
IC50 [1]: 2500 nM | IC50 [2]: 400 nM | IC50 [3]: > 1000 nM
